The target of assay [1] is Cannabinoid receptor 1 (Mus musculus) (UniProt P47746). Description: Antagonist activity at CB1 receptor in ICR mouse vas deferens assessed as inhibition of ACEA-stimulated electrically-induced muscle contraction at 10^-6 M. Format: functional, tissue-based. A digest of the protocol: (§1)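 Mouse vas deferens under electrical stimulation. Tissues were preincubated with compound at 10^-6 or 2 × 10^-6 M, then increasing concentrations of the CB1 agonist ACEA were added. Mean ± SEM, n = 6–8.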

Assay [2] concerns the target T1, Peroxisome proliferator-activated receptor alpha (Homo sapiens, UniProt Q07869).
T1 sequence (Q07869 whole entry): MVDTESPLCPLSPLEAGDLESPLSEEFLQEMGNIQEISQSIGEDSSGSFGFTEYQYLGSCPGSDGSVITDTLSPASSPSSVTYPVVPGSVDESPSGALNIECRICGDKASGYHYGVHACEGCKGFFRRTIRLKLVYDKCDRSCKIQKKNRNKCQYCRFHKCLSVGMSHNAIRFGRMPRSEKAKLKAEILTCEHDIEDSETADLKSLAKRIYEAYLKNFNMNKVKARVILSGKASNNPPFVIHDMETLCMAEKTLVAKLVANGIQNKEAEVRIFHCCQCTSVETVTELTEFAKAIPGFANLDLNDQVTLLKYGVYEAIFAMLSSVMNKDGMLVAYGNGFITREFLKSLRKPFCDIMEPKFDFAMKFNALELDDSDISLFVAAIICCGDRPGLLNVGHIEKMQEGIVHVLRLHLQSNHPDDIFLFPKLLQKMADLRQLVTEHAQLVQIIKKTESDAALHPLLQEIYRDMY
The assay can be described thus: Agonist activity at human PPARalpha expressed in MCF7 cells co-transfected CPTI DR1-type RE after 16 hrs by luciferase reporter gene assay. Format: functional, cell-based. An outline of the steps: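 Luciferase reporter assay in extracts of MCF-7 cells transiently transfected with a reporter carrying four copies of the human CPTI DR1-type response element, plus PPARα, RXRα and NCoR expression vectors. Cells treated 16 h with compounds at 10 μM, DMSO as solvent control. Mean of at least three experiments with SD; two-tailed paired Student's t-test against solvent.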

Assay [3] deals with T1, Peroxisome proliferator-activated receptor alpha. Description: Agonist activity at human PPARalpha expressed in MCF7 cells co-transfected CPTI DR1-type RE after 6 hrs by luciferase reporter gene assay. Format: functional, cell-based. A digest of the protocol:
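Luciferase reporter assay in extracts of MCF-7 cells transiently transfected with a human CPTI DR1-type response element reporter (four copies), plus PPARα, RXRα and NCoR vectors. Cells exposed 6 h to compounds at 10 μM, DMSO as solvent control. Basal and ligand-induced activity recorded.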
In general terms: Reporter assays use an easily measured gene product as a stand-in for the process of interest.

A further assay deals with Cannabinoid receptor 1 (Homo sapiens, UniProt P21554). Description: Displacement of [3H]-CP55940 from CB1 receptor after 90 mins by liquid scintillation counting. (Loss of bound radioactivity is the signal in a displacement assay; it reports binding, not function.)
Assay [4] addresses Cannabinoid receptor 2 (Homo sapiens) (UniProt P34972). Description: Displacement of [3H]-CP55940 from CB2 receptor after 90 mins by liquid scintillation counting.
Assay [5] has as its target Cannabinoid receptor 1 (Mus musculus) (UniProt P47746). The assay can be described thus: Agonist activity at CB1 receptor in ICR mouse vas deferens assessed as inhibition of amplitude of electrically-stimulated muscle contraction at 10^-7 to 1.8 x 10^-5 M relative to control. It is filed as functional, tissue-based. An outline of the steps: (§2)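 Mouse vas deferens, electrically stimulated nerve-smooth muscle preparation. Compounds tested at 10^-7 to 1.8 × 10^-5 M for effects on the nonstimulated basal recording and on the amplitude of electrically evoked contractions. Read-out was % inhibition of evoked contraction compared with vehicle.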

The target is the same in assay [6]. The assay can be described thus: Antagonist activity at CB1 receptor in ICR mouse vas deferens assessed as inhibition of ACEA-stimulated electrically-induced muscle contraction at 2 x 10^-6 M. It is filed as functional, tissue-based. A digest of the protocol: as §1
For assay [7], the target named is Cannabinoid receptor 2 (Mus musculus) (UniProt P47936). The assay can be described thus: Antagonist activity at CB2 receptor in ICR mouse vas deferens assessed as inhibition of JWH-015-stimulated electrically-induced muscle contraction. It is filed as functional, tissue-based.
In assay [8] the target is Cannabinoid receptor 1 (Mus musculus) (UniProt P47746). The assay can be described thus: Agonist activity at CB1 receptor in ICR mouse vas deferens assessed as effect on amplitude of nonstimulated muscle contraction at 10^-7 to 1.8 x 10^-5 M relative to control. It is filed as functional, tissue-based. An outline of the steps:
as §2

The test system of the next assay is Rattus norvegicus. The assay can be described thus: Inhibition of food intake in Wistar rat at 0.03 to 3 mg/kg, ip after 30 to 240 mins. It is filed as functional, organism-based.

Consider six compounds from ChEMBL document CHEMBL2021878, “Discovery of Potent Dual PPARα Agonists/CB1 Ligands” (ACS Med Chem Lett, 2011).

Broadly, the inhibition is the percentage by which the read-out fell short of the control. The EC50 is the concentration giving half of the maximal effect. The term Ki denotes a dissociation constant, usually derived from enzyme kinetics or from competition with a known ligand. The low end stands for a stronger hold on the target, the high end for a looser hold on the target.

Active and inactive are the calls of the source. No cut-off for these calls is given here.

Sequence of Cannabinoid receptor 1 (P21554 whole entry): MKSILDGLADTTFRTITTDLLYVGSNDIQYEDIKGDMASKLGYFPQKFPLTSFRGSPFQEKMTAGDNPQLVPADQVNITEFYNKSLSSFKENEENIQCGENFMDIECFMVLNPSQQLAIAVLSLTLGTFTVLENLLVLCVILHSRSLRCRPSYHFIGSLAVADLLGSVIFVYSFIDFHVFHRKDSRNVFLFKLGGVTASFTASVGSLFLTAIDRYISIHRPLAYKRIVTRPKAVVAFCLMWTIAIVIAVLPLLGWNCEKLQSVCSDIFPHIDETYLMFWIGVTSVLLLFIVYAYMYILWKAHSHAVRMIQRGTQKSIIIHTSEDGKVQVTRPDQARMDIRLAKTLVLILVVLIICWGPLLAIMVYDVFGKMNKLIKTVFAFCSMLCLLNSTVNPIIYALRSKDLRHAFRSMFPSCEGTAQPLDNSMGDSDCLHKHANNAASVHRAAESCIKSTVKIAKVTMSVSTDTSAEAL
Sequence of Cannabinoid receptor 1 (Mus musculus) (P47746 whole entry): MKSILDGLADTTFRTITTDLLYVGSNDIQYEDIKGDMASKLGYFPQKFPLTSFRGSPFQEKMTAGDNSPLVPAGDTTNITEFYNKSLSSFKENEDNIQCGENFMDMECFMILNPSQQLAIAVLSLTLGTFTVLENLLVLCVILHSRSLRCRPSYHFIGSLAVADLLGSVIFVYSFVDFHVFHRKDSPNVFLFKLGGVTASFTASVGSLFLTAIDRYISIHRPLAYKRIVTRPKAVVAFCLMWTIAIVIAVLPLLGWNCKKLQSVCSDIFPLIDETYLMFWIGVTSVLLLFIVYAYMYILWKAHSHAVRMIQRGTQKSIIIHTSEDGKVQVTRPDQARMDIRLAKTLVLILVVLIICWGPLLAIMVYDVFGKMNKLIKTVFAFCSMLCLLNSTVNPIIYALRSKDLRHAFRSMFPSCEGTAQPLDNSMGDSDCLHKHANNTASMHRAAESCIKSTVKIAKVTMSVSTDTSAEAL
Sequence of Cannabinoid receptor 2 (Mus musculus) (P47936 whole entry): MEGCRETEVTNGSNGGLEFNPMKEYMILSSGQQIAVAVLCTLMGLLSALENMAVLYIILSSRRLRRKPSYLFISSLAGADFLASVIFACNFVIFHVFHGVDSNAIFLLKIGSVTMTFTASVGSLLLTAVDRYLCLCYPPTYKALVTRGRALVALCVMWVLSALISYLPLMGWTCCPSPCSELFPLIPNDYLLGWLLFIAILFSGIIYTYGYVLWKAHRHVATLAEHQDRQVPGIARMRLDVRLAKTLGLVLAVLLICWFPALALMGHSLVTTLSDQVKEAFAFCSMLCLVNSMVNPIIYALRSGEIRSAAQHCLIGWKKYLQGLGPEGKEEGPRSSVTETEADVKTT
Sequence of Cannabinoid receptor 2 (Homo sapiens) (P34972 whole entry): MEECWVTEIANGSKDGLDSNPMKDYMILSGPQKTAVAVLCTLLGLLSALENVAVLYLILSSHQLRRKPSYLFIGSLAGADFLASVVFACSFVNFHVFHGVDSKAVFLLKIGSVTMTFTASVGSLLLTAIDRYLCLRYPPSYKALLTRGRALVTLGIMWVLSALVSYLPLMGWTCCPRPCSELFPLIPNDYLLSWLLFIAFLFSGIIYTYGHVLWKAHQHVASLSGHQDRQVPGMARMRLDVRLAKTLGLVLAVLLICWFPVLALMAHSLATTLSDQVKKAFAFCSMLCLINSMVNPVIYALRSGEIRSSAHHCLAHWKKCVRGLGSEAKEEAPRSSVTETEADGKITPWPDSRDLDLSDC

For `Cc1c(C(=O)NN2CCCCC2)nn(-c2ccc(Cl)cc2Cl)c1-c1ccc(I)cc1`, the inhibition entry in assay [1] was “Active”.
Consider `CCCCCCCC/C=C\CCCCCCCC(=O)NCCO` [OLEOYLETHANOLAMIDE], for which the figures for the EC50 in assay [2] and in assay [3] were 152 nM and 185 nM, respectively.
`CCOC(=O)C(C)(C)Oc1ccc(NC(=O)c2nn(-c3ccc(Cl)cc3Cl)c(-c3ccc(Cl)cc3)c2C)cc1` yielded a concentration giving a half-maximal response (EC50) in [3] of 1480 nM. The compound also registered a Ki on Cannabinoid receptor 1 of 109 nM. Also, in [4], the outcome was inactive.
As for `CCOC(=O)C(C)(C)Oc1cccc(NC(=O)c2nn(-c3ccc(Cl)cc3Cl)c(-c3ccc(Cl)cc3)c2C)c1`, the half-maximal effective concentration (EC50) in [2] was 743 nM; in [3], 856 nM. Also, the inhibitory constant (Ki) at Cannabinoid receptor 1 stood at 65 nM. Also, the inhibition in assay [5] is less than 10%. Further, the result in [1] and in [6] was Active. The result in [7] and in [8] was inactive. In addition, in the assay with Rattus norvegicus, the inhibition entry was “inactive”.
`Cc1c(C(=O)Nc2ccc(O)cc2)nn(-c2ccc(Cl)cc2Cl)c1-c1ccc(Cl)cc1` displayed an EC50 in assay [3] of 971 nM. Also, the affinity at Cannabinoid receptor 1 corresponds to a Ki of 4.6 nM. Further, the inhibition in assay [5] was less than 10%. Besides, the outcome in assay [1], in assay [6] and in assay [7] was Active. The outcome in [8] was inactive. Further, the inhibition result in the assay with Rattus norvegicus is “inactive”.
Turning to `Cc1c(C(=O)Nc2cccc(O)c2)nn(-c2ccc(Cl)cc2Cl)c1-c1ccc(Cl)cc1`, the EC50 in assay [2] came out at 989 nM; in assay [3] it was 887 nM. The affinity at Cannabinoid receptor 1, expressed as Ki, was 52 nM.
